In the library only some 1.1% were active in any assay of this set; here they are far more common.
Diaphorase act: diaphorase activation or chemical reduction counter-screen; actives 0.005% (n = 190,000); activation factor at 20 µM; AID 1229; Diaphorase/resazurin coupled assay, resorufin fluorescence, 16 min; active compounds read high; 1 = vehicle wells, 0 = NADH-free wells;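 active means diaphorase activity raised at least twofold by the compound at 20 µM; inactive means activation factor below 2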
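Material: bacterial diaphorase enzyme (C. kluyveri); amount: enzyme 0.07 U/mL final; reagent: NADH substrate 0.114 mM plus resazurin dye 0.1 mM, final; doses: single compound dose of 20 µM, 1% DMSO final; timing: 16 min enzyme reaction, ambient temperature; measured by: fluorescence of resorufin, 544 nm excitation, 590 nm emission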
Diaphorase inh: diaphorase inhibition or chemical oxidation counter-screen; diaphorase resazurin-to-resorufin fluorescence, NADH, 16 min; bacterial (C. kluyveri) enzyme, not human; inhibition, % at 20 µM; actives 0.69% (n = 190,000); AID 1217;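 active means primary screen inhibition at 20 µM above a set limit, cut at about 50% in these data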;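 further: plate controls were DMSO with full reaction for no effect and wells lacking NADH for full effect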
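Test system: bacterial diaphorase enzyme (C. kluyveri); Quantity: 0.14 U/mL diaphorase, enzyme working solution; Times: reaction incubation of 16 min at room temperature; Measured by: fluorescence of resorufin formed from resazurin, Ex 544/Em 590 nm; Benchmarks: positive control minus NADH, DMSO neutral control.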
PMI activator: phosphomannose isomerase (human) activation. purified human PMI, coupled resazurin fluorescence, 20 min; active compounds read high; 1 = vehicle control, 0 substrate-free wells. activation factor at 20 µM. actives 0.005% (n = 190,000). AID 1214;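 active means activation factor of 2 or more at 20 µM, relative to plate controls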
Target sequence (P34949 whole entry, looked up): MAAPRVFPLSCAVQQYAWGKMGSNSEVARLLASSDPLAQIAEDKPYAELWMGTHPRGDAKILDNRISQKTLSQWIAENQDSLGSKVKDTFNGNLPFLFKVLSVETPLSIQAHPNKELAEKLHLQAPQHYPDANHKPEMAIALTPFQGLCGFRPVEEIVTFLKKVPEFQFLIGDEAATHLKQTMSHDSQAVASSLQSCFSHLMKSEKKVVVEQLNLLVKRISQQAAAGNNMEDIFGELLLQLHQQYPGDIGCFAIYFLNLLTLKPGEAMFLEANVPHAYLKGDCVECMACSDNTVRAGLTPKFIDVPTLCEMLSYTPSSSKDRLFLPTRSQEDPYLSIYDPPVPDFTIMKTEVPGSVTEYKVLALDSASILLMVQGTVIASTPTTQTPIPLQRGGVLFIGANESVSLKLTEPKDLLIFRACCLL
G6PDH counter: L. mesenteroides G6PDH inhibition counter-screen | inhibition, % at 5 µM | actives 0.12% (n = 200,000) | Purified L. mesenteroides G6PDH, diaphorase/resazurin coupled fluorescence, 45 min; in the data active means inhibition above about 50%
PMI act hi M6P: activators of human phosphomannose isomerase at near-saturating mannose 6-phosphate. P34949. coupled PMI enzyme assay, resazurin fluorescence, 20 min; active compounds read high; 1 = untreated enzyme, 0 = substrate-free blank. activation factor at 20 µM. actives 0.34% (n = 190,000). AID 1216;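 active means activation factor of 2 or more at 20 µM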
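Test system – human PMI in coupled enzyme assay · Timing – 20 min incubation at room temperature · Detection – Diaphorase-driven resazurin-to-resorufin fluorescence, excitation 544, emission 590 nm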
* hit, by the source's call.

SMILES	Diaphorase act	Diaphorase inh	PMI activator	G6PDH counter	PMI act hi M6P
CC1(C)CC(=O)C([N+](=O)[O-])=C(NCCCC(=O)O)C1	0.9	7.6	1.1	12.9	1
CN1CCN(C(=O)c2ccc3c(=O)n(-c4ccc(F)cc4)c(=S)[nH]c3c2)CC1	0.6	36.7	1	-0.2	0.9
O=C(/C=C/NCC(=O)c1ccccc1)c1ccc(Br)cc1	0.9	5.1	1.6	-10.3	2.1*
CCn1c(C)c(C(C)=O)c(NCc2ccccc2)nc1=S	0.5	52.0*	0.9	7.6	0.9
O=C(COc1ccccc1)c1cn(CC(=O)N2CCCC2)c2ccccc12	0.1	94.5*	1.1	-0.8	1.1
Oc1ccc(CN2CCCc3ccccc32)c2cccnc12	0.2	77.2*	0.5	-14.0	0.5
CCn1c(C)nc2cc(C(=O)N/N=C/c3ccc(O)c(O)c3O)ccc21	0.2	75.3*	0.2	22.6	0.2
Nn1c(COc2ccc(Cl)cc2)nc2ccccc2c1=O	0.9	13.5	1	-0.4	0.9
COc1cc(CN2CCCC(C(=O)c3ccc4c5c(cccc35)CC4)C2)cc(OC)c1O (centres undefined)	0.5	46.4	0.5	62.1*	0.3
CC(SCc1ccccc1)C(=O)N/N=C/c1ccc2c(c1)OCO2 (centres undefined)	0.9	7.5	0.9	-5.2	1
CCOc1ccccc1NS(=O)(=O)c1cn(C)nc1C	1.1	-8.0	1.1	2.8	1.1
CCN(CC)S(=O)(=O)c1ccc(NC(=O)C2CCCN(C(=O)c3ccc(Cl)cc3)C2)cc1 (centres undefined)	0.9	11.6	0.9	-4.6	1.1
Clc1ncc(CN2CCN(c3ccccc3)CC2)s1	0.9	13.1	1.1	6.7	1
O=S(=O)(c1ccc(N=C2NN=C(c3cc(F)ccc3F)CS2)cc1)N1CCOCC1	1	1.4	1.7	4.9	2.3*
CCCCOc1ccc([N+](=O)[O-])cc1C(=O)O	1	2.8	1.1	9.6	1
Cc1oc2c(O)c(O)ccc2c(=O)c1-c1cnn(-c2ccccc2)c1	0.3	70.0*	0.2	14.9	0.6
CC(=O)NCCCNS(=O)(=O)c1ccc(C)cc1	0.3	67.0*	0.9	-0.3	1
Cn1ccc(=S)c2ccccc21	0.8	16.3	1.6	5.9	2.2*
CC(=O)c1sc2nc(-c3cccs3)cc(C(F)(F)F)c2c1N	0.9	10.9	1.3	1.9	1.8
CCCSc1nc2cc(C)c(C)cc2n1CC(O)CO (centres undefined)	0.9	6.3	1	-1.0	0.9
CCOC(=O)C1=C(C)N(C)C(=O)NC1c1cc2c(cc1[N+](=O)[O-])OCO2 (centres undefined)	0.3	66.7*	0.6	8.5	0.6
Cc1ccccc1N=C(NO)c1nonc1N	1	-3.2	1	2.0	1
COc1ccc(N2CCN(C(=O)CCNC(=O)Cn3ccc4ccccc4c3=O)CC2)cc1	0.8	17.6	1	1.5	0.9
CC(=O)N=Cc1c(C)c(C#N)c(=O)n(C)c1O	0.7	29.2	1	7.7	0.5
COc1ccccc1N1CCN(Cc2cc(Br)c(O)c3ncccc23)CC1	0.4	58.2*	0.7	18.9	0.6
SMILES	Diaphorase act	Diaphorase inh	PMI activator	G6PDH counter	PMI act hi M6P
CC(C)N1C(=O)CC(Nc2cccc3cccc(N)c23)C1=O (centres undefined)	0.5	51.8*	0.7	2.2	0.4
O=C1OCC(CO)(CO)N=C1NNc1ccccc1Cl	0.9	9.6	1.6	4.4	2*
CO/C(N)=C(\C#N)N=Cc1ccccc1Cl	0.9	12.7	0.9	2.5	0.9
COc1ccccc1N1CCN(Cc2ccc(O)c3ncccc23)CC1	0.4	56.7*	0.4	29.1	0.4
O=C(O)CCn1cc(/C=C2\NC(=S)N(c3ccccc3)C2=O)c(-c2ccc(Br)cc2)n1	0.8	22.6	1	2.1	1
CCOC(=O)Cn1c(=S)[nH]c2c(oc3ccc(Cl)cc32)c1=O	0.6	44.2	1	-5.9	1.1
COc1ccc(N2CCC(CNC(=O)Nc3cccc(OC)c3)C2)cc1 (centres undefined)	0.4	56.8*	0.3	2.0	0.4
CCOC(=O)N1CCN(Cc2cc(Cl)c3cccnc3c2O)CC1	0.4	61.0*	0.5	41.0	0.4
Oc1c(CN2CCOCC2)cc(COCc2ccccc2)c2cccnc12	0.5	52.8*	0.5	-4.0	0.8
CC1CCCCN1c1nnc(NC(=O)Cn2c(=O)oc3ccccc32)s1 (centres undefined)	0.4	62.5*	0.9	7.2	1
COc1ccccc1-c1ccc(/C=C2/C=C(C)OC2=O)o1	0.8	16.4	1.6	-0.8	2*
Cc1ccc(C)c2nc(N3CCCC3)c(C#N)cc12	0.8	17.6	1.1	0.2	2*
O=C(O)c1cccc2c1C(=O)c1ccccc1C2=O	1	2.7	1.8	5.3	2.5*
Nc1c(N2CCOCC2)cc(Cl)c2nonc12	0.6	42.8	0.6	49.3	0.3
COCCCn1c(=S)[nH]c2sc3c(c2c1=O)CCCS3	0.7	32.4	1	3.1	1
Nc1c(C(=O)C2CC2)sc2nc(-c3ccccc3)cc(C(F)(F)F)c12	0.9	8.3	1.5	12.6	2*
O=C(/C=C/NNC(=O)c1ccccc1)c1ccc(Br)cc1	1	2.9	1.2	2.9	1.3
CC1=NN(C(=S)Nc2ccccc2)C(c2ccccc2)C1 (centres undefined)	0.9	14.6	0.9	7.7	0.9
Cc1cnccc1CN(C)Cc1cn(C)nc1-c1cccc(Cl)c1	0.5	50.1*	0.9	5.5	1
O=C(c1cccs1)N1CCc2c([nH]c3ccccc23)C1c1ccccn1 (centres undefined)	0.5	50.5*	0.8	12.0	0.7
Cc1ccc(-c2n[nH]c(=S)n2/N=C\c2ccco2)cc1	0.5	46.2	0.9	-19.4	0.9
Cc1cc(C2=NNC(=Nc3ccccc3)SC2)c(C)n1C	1.1	-14.0	1.8	-1.7	2*
CC1=C/C(=N\OS(=O)(=O)c2ccccc2)C(C(C)C)=CC1=O	0	101.3*	0.2	39.8	0.1
Cc1ccc(NCN2C(=O)C3C4C=CC(C4)C3C2=O)cc1 (centres undefined)	0.8	19.3	0.9	5.2	0.8
Nc1ccccc1Oc1ccc2ccccc2c1	0.9	13.2	0.9	17.0	0.9
COc1ccccc1NC(=O)COC(=O)c1ccccc1C(=O)N1CCN(c2ccccc2)CC1	1.1	-8.6	1.2	1.6	1
CC1=C(CC(=O)c2ccc(Cl)cc2)C(=O)c2ccccc2C1=O	0.7	34.0	1.2	56.0*	1
